pIC50: −log10 of the molar value.
system: HCT-116; test: Cytotoxicity against human HCT-116 cells assessed as reduction in cell viability incubated for 48 hrs by MTT assay; assay type: functional, cell-based; details: HCT-116, 48 h
Method in brief: (§1)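 Cancer cell lines were exposed to drug for 48 h, and the 50% inhibitory concentration was determined. Values are averages of three individual experiments. A549, HCT-116, BT-474 and MDA-MB-231 are human lines; B16F10 is a murine melanoma line.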

Compound | pIC50
COc1ccc(N/C=C\C(=O)c2nc(-c3ccc(F)cc3)n3ccccc23)cc1OC | < 4.52
O=C(/C=C\Nc1cnc2ccccc2c1)c1nc(-c2ccccc2)n2ccccc12 | < 4.52
COc1ccc(N/C=C\C(=O)c2nc(-c3ccccc3)n3ccccc23)cc1 | 5.15
COC(=O)Nc1nc2cc(C(=O)c3cccs3)ccc2[nH]1 [NOCODAZOLE] | 5.55
O=C(/C=C\Nc1ccc2[nH]ccc2c1)c1nc(-c2ccc(C(F)(F)F)cc2)n2ccccc12 | 4.57
O=C(/C=C\Nc1cnc2ccccc2c1)c1nc(-c2ccc(C(F)(F)F)cc2)n2ccccc12 | < 4.52
COc1ccc(N/C=C\C(=O)c2nc(-c3ccc(OC)cc3)n3ccccc23)cc1 | < 4.52
COc1ccc(N/C=C\C(=O)c2nc(-c3ccc(C(F)(F)F)cc3)n3ccccc23)cc1OC | < 4.52
O=C(/C=C\Nc1ccc(Cl)cc1)c1nc(-c2ccc(C(F)(F)F)cc2)n2ccccc12 | 4.94
Cc1cc2cc(N/C=C\C(=O)c3nc(-c4ccc(F)cc4)n4ccccc34)ccc2[nH]1 | < 4.52
COc1ccc(-c2nc(C(=O)/C=C\Nc3ccc4[nH]ccc4c3)c3ccccn23)cc1 | 4.76
O=C(/C=C\Nc1ccc(F)cc1)c1nc(-c2ccc(C(F)(F)F)cc2)n2ccccc12 | < 4.52
COc1ccc(-c2nc(C(=O)/C=C\Nc3ccc(F)cc3)c3ccccn23)cc1 | < 4.52
O=C(/C=C\Nc1ccc2cc[nH]c2c1)c1nc(-c2ccc(C(F)(F)F)cc2)n2ccccc12 | < 4.52
COc1ccc(-c2nc(C(=O)/C=C\Nc3ccc(Cl)cc3)c3ccccn23)cc1 | < 4.52
O=C(/C=C\Nc1ccc(F)cc1)c1nc(-c2ccc(F)cc2)n2ccccc12 | < 4.52
COc1ccc(N/C=C\C(=O)c2nc(-c3ccc(C(F)(F)F)cc3)n3ccccc23)cc1 | 5.11
COc1ccc(N/C=C\C(=O)c2nc(-c3ccc(F)cc3)n3ccccc23)cc1 | < 4.52

system: not listed separately; test: Cytotoxicity against human lung cancer cells assessed as reduction in cell viability incubated for 24 hrs by MTT assay; assay type: functional; details: Lung cancer cell line

Compound | GI50 [µM]
O=C1Nc2ccccc2/C1=C\c1nc(-c2ccccc2F)n2ccccc12 | 3.46

system: B16-F10; test: Cytotoxicity against mouse B16-F10 cells assessed as reduction in cell viability incubated for 48 hrs by MTT assay; assay type: functional, cell-based; details: B16-F10, 48 h; method in brief: as §1

Compound | pIC50
COc1ccc(N/C=C\C(=O)c2nc(-c3ccc(F)cc3)n3ccccc23)cc1OC | < 4.52
O=C(/C=C\Nc1cnc2ccccc2c1)c1nc(-c2ccccc2)n2ccccc12 | 5.42
COc1ccc(N/C=C\C(=O)c2nc(-c3ccccc3)n3ccccc23)cc1 | 5.75
COC(=O)Nc1nc2cc(C(=O)c3cccs3)ccc2[nH]1 [NOCODAZOLE] | 5.51
O=C(/C=C\Nc1ccc2[nH]ccc2c1)c1nc(-c2ccc(C(F)(F)F)cc2)n2ccccc12 | 4.74
O=C(/C=C\Nc1cnc2ccccc2c1)c1nc(-c2ccc(C(F)(F)F)cc2)n2ccccc12 | < 4.52
COc1ccc(N/C=C\C(=O)c2nc(-c3ccc(OC)cc3)n3ccccc23)cc1 | 5.67
COc1ccc(N/C=C\C(=O)c2nc(-c3ccc(C(F)(F)F)cc3)n3ccccc23)cc1OC | < 4.52
O=C(/C=C\Nc1ccc(Cl)cc1)c1nc(-c2ccc(C(F)(F)F)cc2)n2ccccc12 | < 4.52
Cc1cc2cc(N/C=C\C(=O)c3nc(-c4ccc(F)cc4)n4ccccc34)ccc2[nH]1 | < 4.52
COc1ccc(-c2nc(C(=O)/C=C\Nc3ccc4[nH]ccc4c3)c3ccccn23)cc1 | 5.29
O=C(/C=C\Nc1ccc(F)cc1)c1nc(-c2ccc(C(F)(F)F)cc2)n2ccccc12 | < 4.52
COc1ccc(-c2nc(C(=O)/C=C\Nc3ccc(F)cc3)c3ccccn23)cc1 | < 4.52
O=C(/C=C\Nc1ccc2cc[nH]c2c1)c1nc(-c2ccc(C(F)(F)F)cc2)n2ccccc12 | < 4.52
COc1ccc(-c2nc(C(=O)/C=C\Nc3ccc(Cl)cc3)c3ccccn23)cc1 | 5.91
O=C(/C=C\Nc1ccc(F)cc1)c1nc(-c2ccc(F)cc2)n2ccccc12 | < 4.52
COc1ccc(N/C=C\C(=O)c2nc(-c3ccc(C(F)(F)F)cc3)n3ccccc23)cc1 | < 4.52
COc1ccc(N/C=C\C(=O)c2nc(-c3ccc(F)cc3)n3ccccc23)cc1 | 5.59

system: not listed separately; test: Cytotoxicity against human lung cancer cells assessed as reduction in cell viability incubated for 48 hrs by MTT assay; assay type: functional; details: Lung cancer cell line

Compound | pIC50
O=C(/C=C\Nc1ccc(O)cc1)c1cn(-c2ccccc2)nc1-c1ccc(F)cc1 | 5.82

system: MDA-MB-231; test: Cytotoxicity against human MDA-MB-231 cells assessed as reduction in cell viability incubated for 48 hrs by MTT assay; assay type: functional, cell-based; details: MDA-MB-231, 48 h; method in brief: as §1

Compound | pIC50
COc1ccc(N/C=C\C(=O)c2nc(-c3ccc(F)cc3)n3ccccc23)cc1OC | < 4.52
O=C(/C=C\Nc1cnc2ccccc2c1)c1nc(-c2ccccc2)n2ccccc12 | 4.91
COc1ccc(N/C=C\C(=O)c2nc(-c3ccccc3)n3ccccc23)cc1 | 4.55
COC(=O)Nc1nc2cc(C(=O)c3cccs3)ccc2[nH]1 [NOCODAZOLE] | 5.74
O=C(/C=C\Nc1ccc2[nH]ccc2c1)c1nc(-c2ccc(C(F)(F)F)cc2)n2ccccc12 | 5.93
O=C(/C=C\Nc1cnc2ccccc2c1)c1nc(-c2ccc(C(F)(F)F)cc2)n2ccccc12 | < 4.52
COc1ccc(N/C=C\C(=O)c2nc(-c3ccc(OC)cc3)n3ccccc23)cc1 | < 4.52
COc1ccc(N/C=C\C(=O)c2nc(-c3ccc(C(F)(F)F)cc3)n3ccccc23)cc1OC | < 4.52
O=C(/C=C\Nc1ccc(Cl)cc1)c1nc(-c2ccc(C(F)(F)F)cc2)n2ccccc12 | 5.42
Cc1cc2cc(N/C=C\C(=O)c3nc(-c4ccc(F)cc4)n4ccccc34)ccc2[nH]1 | < 4.52
COc1ccc(-c2nc(C(=O)/C=C\Nc3ccc4[nH]ccc4c3)c3ccccn23)cc1 | 4.54
O=C(/C=C\Nc1ccc(F)cc1)c1nc(-c2ccc(C(F)(F)F)cc2)n2ccccc12 | < 4.52
COc1ccc(-c2nc(C(=O)/C=C\Nc3ccc(F)cc3)c3ccccn23)cc1 | < 4.52
O=C(/C=C\Nc1ccc2cc[nH]c2c1)c1nc(-c2ccc(C(F)(F)F)cc2)n2ccccc12 | < 4.52
COc1ccc(-c2nc(C(=O)/C=C\Nc3ccc(Cl)cc3)c3ccccn23)cc1 | < 4.52
O=C(/C=C\Nc1ccc(F)cc1)c1nc(-c2ccc(F)cc2)n2ccccc12 | 4.60
COc1ccc(N/C=C\C(=O)c2nc(-c3ccc(C(F)(F)F)cc3)n3ccccc23)cc1 | < 4.52
COc1ccc(N/C=C\C(=O)c2nc(-c3ccc(F)cc3)n3ccccc23)cc1 | < 4.52

system: A549; test: Cytotoxicity against human A549 cells assessed as reduction in cell viability incubated for 48 hrs by MTT assay; assay type: functional, cell-based; details: A549, 48 h; method in brief: as §1

Compound | pIC50
COc1ccc(N/C=C\C(=O)c2nc(-c3ccc(F)cc3)n3ccccc23)cc1OC | < 4.52
O=C(/C=C\Nc1cnc2ccccc2c1)c1nc(-c2ccccc2)n2ccccc12 | < 4.52
COc1ccc(N/C=C\C(=O)c2nc(-c3ccccc3)n3ccccc23)cc1 | < 4.52
COC(=O)Nc1nc2cc(C(=O)c3cccs3)ccc2[nH]1 [NOCODAZOLE] | 5.44
O=C(/C=C\Nc1ccc2[nH]ccc2c1)c1nc(-c2ccc(C(F)(F)F)cc2)n2ccccc12 | 5.28
O=C(/C=C\Nc1cnc2ccccc2c1)c1nc(-c2ccc(C(F)(F)F)cc2)n2ccccc12 | < 4.52
COc1ccc(N/C=C\C(=O)c2nc(-c3ccc(C(F)(F)F)cc3)n3ccccc23)cc1OC | < 4.52
O=C(/C=C\Nc1ccc(Cl)cc1)c1nc(-c2ccc(C(F)(F)F)cc2)n2ccccc12 | 4.73
Cc1cc2cc(N/C=C\C(=O)c3nc(-c4ccc(F)cc4)n4ccccc34)ccc2[nH]1 | < 4.52
COc1ccc(-c2nc(C(=O)/C=C\Nc3ccc4[nH]ccc4c3)c3ccccn23)cc1 | 5.32
O=C(/C=C\Nc1ccc(F)cc1)c1nc(-c2ccc(C(F)(F)F)cc2)n2ccccc12 | < 4.52
COc1ccc(-c2nc(C(=O)/C=C\Nc3ccc(F)cc3)c3ccccn23)cc1 | < 4.52
O=C(/C=C\Nc1ccc2cc[nH]c2c1)c1nc(-c2ccc(C(F)(F)F)cc2)n2ccccc12 | < 4.52
O=C(/C=C\Nc1ccc(F)cc1)c1nc(-c2ccc(F)cc2)n2ccccc12 | 4.88
COc1ccc(N/C=C\C(=O)c2nc(-c3ccc(C(F)(F)F)cc3)n3ccccc23)cc1 | 4.66
COc1ccc(N/C=C\C(=O)c2nc(-c3ccc(F)cc3)n3ccccc23)cc1 | 4.72

system: not listed separately; test: Cytotoxicity against human breast cancer cells assessed as reduction in cell viability incubated for 24 hrs by MTT assay; assay type: functional; details: Breast cancer cell line

Compound | GI50 [µM]
Fc1ccccc1-c1nc(-c2nc3ccc(C(F)(F)F)cc3[nH]2)c2ccccn12 | 1.37

system: BT-474; test: Cytotoxicity against human BT-474 cells assessed as reduction in cell viability incubated for 48 hrs by MTT assay; assay type: functional, cell-based; details: BT-474, 48 h; method in brief: as §1

Compound | pIC50
COc1ccc(N/C=C\C(=O)c2nc(-c3ccc(F)cc3)n3ccccc23)cc1OC | < 4.52
O=C(/C=C\Nc1cnc2ccccc2c1)c1nc(-c2ccccc2)n2ccccc12 | 4.71
COc1ccc(N/C=C\C(=O)c2nc(-c3ccccc3)n3ccccc23)cc1 | 4.89
COC(=O)Nc1nc2cc(C(=O)c3cccs3)ccc2[nH]1 [NOCODAZOLE] | 5.57
O=C(/C=C\Nc1ccc2[nH]ccc2c1)c1nc(-c2ccc(C(F)(F)F)cc2)n2ccccc12 | 5.28
O=C(/C=C\Nc1cnc2ccccc2c1)c1nc(-c2ccc(C(F)(F)F)cc2)n2ccccc12 | < 4.52
COc1ccc(N/C=C\C(=O)c2nc(-c3ccc(OC)cc3)n3ccccc23)cc1 | 4.81
COc1ccc(N/C=C\C(=O)c2nc(-c3ccc(C(F)(F)F)cc3)n3ccccc23)cc1OC | < 4.52
O=C(/C=C\Nc1ccc(Cl)cc1)c1nc(-c2ccc(C(F)(F)F)cc2)n2ccccc12 | 5.42
Cc1cc2cc(N/C=C\C(=O)c3nc(-c4ccc(F)cc4)n4ccccc34)ccc2[nH]1 | < 4.52
COc1ccc(-c2nc(C(=O)/C=C\Nc3ccc4[nH]ccc4c3)c3ccccn23)cc1 | 4.89
O=C(/C=C\Nc1ccc(F)cc1)c1nc(-c2ccc(C(F)(F)F)cc2)n2ccccc12 | < 4.52
COc1ccc(-c2nc(C(=O)/C=C\Nc3ccc(F)cc3)c3ccccn23)cc1 | < 4.52
O=C(/C=C\Nc1ccc2cc[nH]c2c1)c1nc(-c2ccc(C(F)(F)F)cc2)n2ccccc12 | < 4.52
COc1ccc(-c2nc(C(=O)/C=C\Nc3ccc(Cl)cc3)c3ccccn23)cc1 | 4.43
O=C(/C=C\Nc1ccc(F)cc1)c1nc(-c2ccc(F)cc2)n2ccccc12 | 4.77
COc1ccc(N/C=C\C(=O)c2nc(-c3ccc(C(F)(F)F)cc3)n3ccccc23)cc1 | < 4.52
COc1ccc(N/C=C\C(=O)c2nc(-c3ccc(F)cc3)n3ccccc23)cc1 | 4.80

— ChEMBL document CHEMBL4665711, “Synthesis of (Z)-3-(arylamino)-1-(3-phenylimidazo[1,5-a]pyridin-1-yl)prop-2-en-1-ones as potential cytotoxic agents” (Bioorg Med Chem Lett, 2020)
